GalR3 antag = human GalR3 antagonism; O60755; HEK293 GalR3-CNG cAMP membrane potential fluorescence; galR3 body fused to GalR1 C-terminus; inhibition, % at 3 µM; 360,000 compounds, 0.44% hits; AID 651719;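 active means inhibition above the screen-wide average plus 3 SD, cut at about 13% in these data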;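 further: forskolin and galanin both at EC90 stimulate the cells; cAMP rise reported by CNG channel membrane potential dye signal; 0% = forskolin plus galanin with DMSO and 100% = forskolin alone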
Target sequence (O60755 1-299 limits assumed): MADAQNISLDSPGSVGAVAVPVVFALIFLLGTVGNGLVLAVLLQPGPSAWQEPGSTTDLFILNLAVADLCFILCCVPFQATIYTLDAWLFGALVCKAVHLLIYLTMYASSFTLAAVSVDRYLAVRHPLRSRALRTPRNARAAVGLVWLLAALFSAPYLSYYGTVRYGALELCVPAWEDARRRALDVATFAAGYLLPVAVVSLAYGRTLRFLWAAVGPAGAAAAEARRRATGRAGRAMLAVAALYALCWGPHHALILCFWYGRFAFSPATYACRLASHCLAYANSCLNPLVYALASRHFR
TAAR1 antagonist = human TAAR1 antagonism; Q96RJ0; CHO RD-HGA16 TAAR1, Fluo-8 calcium fluorescence, antagonist; inhibition, % at 3 µM; 360,000 compounds, 1.5% hits;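 active means inhibition above a per-plate cutoff, the mean inhibition of test compounds on that plate plus 3 SD, cut at about 49% in these data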;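 further: 0% = DMSO plus EC80 beta-PEA response and 100% = DMSO alone without agonist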
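test system = CHO RD-HGA16 cells bearing hTAAR1 | replication = singlicate | controls = DMSO-only wells and EC80 β-PEA-stimulated wells | reagent = EC80 β-phenethylamine stimulus | read-out basis = percent inhibition of PEA-evoked calcium signal, max/basal emission ratio | schedule = seeding 17-24 h prior, 75-min 37 °C, 30-min RT dye loading | signal = kinetic Fluo-8 calcium fluorescence measurement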
OX1R antag-1 = blocks the human orexin 1 receptor; O43613; CHO/OX1R cells, Fluo-8 calcium fluorescence, orexin A; inhibition, % at 5 µM; 330,000 compounds, 0.43% hits;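 active means inhibition above its plate's threshold, mean inhibition of all tested compounds on the plate plus 3 SD, cut at about 37% in these data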;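 further: 0% = orexin A challenge wells and 100% = SB-334867-A antagonist wells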
CHO parental Ca = counter-screen for OX1R antagonists: effect in parental CHO cells; parental CHO-K1, ATP-induced calcium, Fluo-8 fluorescence; inhibition, % at 5.6 µM; 330,000 compounds, 0.63% hits;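 active means inhibition above that plate's mean sample inhibition plus 3 SD, cut at about 26% in these data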;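 further: 0% = ATP-challenged DMSO wells and 100% = DMSO wells without ATP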
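Material: parental CHO cells / Compound: single nominal dose of 5.6 µM per compound / Signal: Fluo-8 fluorescence / Replicates: singlicate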
TAAR1 agonist = human TAAR1 agonism | CHO RD-HGA16 TAAR1, Fluo-8 calcium fluorescence; vehicle wells 0%, saturating PEA agonist 100% | activation, % at 3 µM | 360,000 compounds, 0.99% hits | AID 624467;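 active means activation above the mean activation of all test compounds in the run plus 3 SD, cut at about 38% in these data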
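System: CHO-derived RD-HGA16 cells with stable Gα16 and human TAAR1. Times: 17-24 h plating, Fluo-8 75 min 37 °C, 30 min RT. Measured by: calcium-sensitive Fluo-8 signal, excitation 470-495, emission 515-575 nm. Read-out basis: % activation relative to PEA EC100 response. Control set: DMSO and PEA EC100. Repeats: no replicates (n 1).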
OX1R antag-2 = blocks the human orexin 1 receptor | OX1R-expressing cells, FRET antagonist read-out | 330,000 compounds, 1.8% hits | inhibition, % at 6.6 µM; in the data active means inhibition mostly above about 38%, no sharp cut-off; inactive means mostly below about 40%;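 further: 0% = agonist challenge alone and 100% = reference antagonist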
TAAR1 ag conf = confirmation of human TAAR1 agonists. shares compounds with TAAR1 agonist. CHO RD-HGA16 TAAR1, Fluo-8 calcium fluorescence; scaled: DMSO 0%, maximal phenethylamine 100%. activation, % at 3 µM. 2,400 compounds, 82% hits. AID 651783;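 active means activation above a cutoff set at the run's mean compound activation plus 3 SD, cut at about 39% in these data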
Ga16 nonsel ag = counter-screen for TAAR1 agonists: nonselective agonists in parental cells. 2,400 compounds, 50% hits. CHO-Ga16 parental, Fluo-8 calcium fluorescence; normalized to maximal ATP response, DMSO zero. shares compounds with TAAR1 agonist. activation, % at 3 µM;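 active means activation above the run cutoff, the mean activation over all tested wells plus 3 SD, cut at about 12% in these data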;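 further: 0% = DMSO wells and 100% = maximal ATP response on the peak over basal ratio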
TAAR1 desens = TAAR1 response desensitization, agonist counter-screen; AID 651951; CHO RD-HGA16 hTAAR1, Fluo-8 calcium, beta-PEA response inhibition; inhibition, % at 3 µM; shares compounds with TAAR1 agonist; 2,400 compounds, 46% hits;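 active means inhibition above the run cutoff, the mean inhibition of all test compounds plus 3 SD, cut at about 49% in these data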;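 further: beta-PEA stimulus applied at its EC80; loss of beta-PEA calcium signal after compound pretreatment read as receptor desensitization; 0% = DMSO with beta-PEA at EC80 and 100% = DMSO alone without agonist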
Ga16 nonsel ant = nonselective Ga16 antagonist in TAAR1 agonist counter-screen; CHO-Ga16 ATP-induced calcium, Fluo-8 fluorescence; shares compounds with TAAR1 agonist; inhibition, % at 3 µM; AID 651952; 2,400 compounds, 39% hits;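 active means inhibition above the plate's mean compound inhibition plus 3 SD, computed per plate, cut at about 22% in these data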;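 further: 0% = EC80 ATP with DMSO and 100% = DMSO wells without ATP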
Numbers without * were called inactive. An excerpt weighted towards active compounds, which were near 4.3% of everything screened.

Results for COc1cc(OC)cc(-c2c(Sc3ccccc3)c3cc(-c4cnc(OC)nc4)ccc3n2C)c1 ?
GalR3 antag: -5; TAAR1 antagonist: 4; TAAR1 agonist: -1

Results for O=[N+]([O-])c1cc(Cl)c2cccnc2c1O ?
GalR3 antag: 4; TAAR1 antagonist: 7; OX1R antag-1: -4; CHO parental Ca: -8; TAAR1 agonist: 44*; OX1R antag-2: 34; TAAR1 ag conf: 6; Ga16 nonsel ag: 10; TAAR1 desens: 5; Ga16 nonsel ant: 6

What do the screens show for `O=C(CCn1c(=S)[nH]c2cc3c(cc2c1=O)OCO3)NCCc1ccccc1Cl`?
GalR3 antag: -2; TAAR1 antagonist: 41; TAAR1 agonist: 74*; TAAR1 ag conf: 92*; Ga16 nonsel ag: 2; TAAR1 desens: 78*; Ga16 nonsel ant: 7

Results for Cc1onc(-c2ccccc2)c1C(=O)NNC(=S)NC(=O)/C=C/c1cccs1 ?
GalR3 antag: -11; TAAR1 antagonist: 69*; OX1R antag-1: -2; CHO parental Ca: -1; TAAR1 agonist: 115*; OX1R antag-2: 4; TAAR1 ag conf: 107*; Ga16 nonsel ag: 94*; TAAR1 desens: 79*; Ga16 nonsel ant: 62*

What do the screens show for `COc1ccc(C(=O)OCC(=O)c2ccc[nH]2)cc1`?
GalR3 antag: 4; TAAR1 antagonist: -13; OX1R antag-1: 0; CHO parental Ca: 2; TAAR1 agonist: 1; OX1R antag-2: 2

Results for Cc1ccc(C2C(C#N)=C(N)SC(N)=C2C#N)c(C)c1 ?
OX1R antag-1: -5; CHO parental Ca: -11; OX1R antag-2: 7

What do the screens show for `CCN(c1ccc(OCC(=O)OCC(=O)c2c(N)n(C)c(=O)n(C)c2=O)cc1)S(=O)(=O)c1ccccc1`?
GalR3 antag: 4; TAAR1 antagonist: -21; OX1R antag-1: 1; CHO parental Ca: 13; TAAR1 agonist: 3; OX1R antag-2: -3

Results for OCC[C@@H]1C[C@@H](O)[C@H](O)[C@]2(Cc3ccccc3O2)O1 ?
GalR3 antag: 4; TAAR1 antagonist: -2; OX1R antag-1: -2; CHO parental Ca: -8; TAAR1 agonist: 3; OX1R antag-2: 23

How did NC(=S)N=Nc1c(O)n(Cc2ccccc2)c2ccccc12 do in these assays?
GalR3 antag: 2; TAAR1 antagonist: -3; OX1R antag-1: -6; CHO parental Ca: -6; TAAR1 agonist: -2; OX1R antag-2: 29

What do the screens show for `Cc1cc(C)nc(Nc2nc(C(N)Cc3ccc(Cl)cc3)cs2)n1` (configuration not stated)?
GalR3 antag: -9; TAAR1 antagonist: 50*; TAAR1 agonist: 63*; TAAR1 ag conf: 45*; Ga16 nonsel ag: 27*; TAAR1 desens: 31; Ga16 nonsel ant: 33*

How did CC(=O)C1=C(O)C(=CC=Cc2ccccc2)OC1=O do in these assays?
GalR3 antag: 0; TAAR1 antagonist: -11; TAAR1 agonist: 3

What do the screens show for `Cc1nn(-c2ccccn2)c2c1C(=O)CC(C)(C)C2N=[N+]=[N-]` (configuration not stated)?
GalR3 antag: -6; TAAR1 antagonist: -25; TAAR1 agonist: 9

Screens from PubChem BioAssay.
